Ecoli rRNA inh = reduced GFP signal of wild-type E. coli, primary screen, bacterial rRNA inhibitor project, GFP/RFP fluorescence, OD600, single point; GFP signal change (wild-type ribosome), % (concentration not given with the values); E. coli WT GFP vs humanized-ribosome RFP mutants, 24 h; stronger effect = lower value; DMSO median 0, no signal -100; 350,000 compounds, 1.6% hits;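 active = significant combined selectivity score with lowered wild-type GFP, culture density cut under 30%, mutant RFP and density less affected; inactive = any of these conditions unmet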
SIRT5 block = SIRT5 desuccinylase inhibitors, primary screen, biochemical, fluorescence imaging, single point, set 5. Purified SirT5, succinyl-peptide AMC, trypsin-coupled fluorescence. AID 652115, 2013. NAD-dependent protein deacylase sirtuin-5, mitochondrial (Homo sapiens), Q9NXA8. inhibition, % at 15 µM. 330,000 compounds, 1.1% hits; in the data active = inhibition above about 15%; inconclusive = no clear call, values can overlap the other calls
Target sequence (Q9NXA8 whole entry, looked up): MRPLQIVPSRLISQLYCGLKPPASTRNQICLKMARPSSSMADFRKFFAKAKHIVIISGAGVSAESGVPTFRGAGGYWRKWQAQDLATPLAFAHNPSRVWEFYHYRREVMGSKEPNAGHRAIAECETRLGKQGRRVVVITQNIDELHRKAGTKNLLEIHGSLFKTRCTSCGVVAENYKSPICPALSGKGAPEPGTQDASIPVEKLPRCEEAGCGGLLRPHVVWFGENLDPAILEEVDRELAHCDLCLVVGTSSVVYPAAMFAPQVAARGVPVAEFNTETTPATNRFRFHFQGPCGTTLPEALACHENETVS
E-sel inducer = E-selectin induction in HUVECs, primary screen, imaging, HUVEC, immunofluorescence imaging, single point. normalized: neutral wells 0, TNF-alpha wells 100. activation, % at 7.58 µM. 260,000 compounds, 0.37% hits. AID 686992, 2013;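 active = mean E-selectin-positive cell signal at least 10% of the positive control, reached in at least 60% of replicates, without over 20% cell loss; inconclusive = no rule given, readout overlaps actives, possibly toxicity-flagged; inactive = the rest, including those meeting only one limit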
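Assay system: HUVEC, human umbilical vein endothelial cells / Amount: 3,000 HUVEC/well / Controls: TNF-alpha positive control, DMSO neutral control / Compound dosing: single concentration / Medium: EGM-2 over gelatin coat / Evaluation: percent E-selectin-positive cells / Signal: immunofluorescence imaging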
FGF22 binding = binders of human FGF22 protein, primary screen, FGF22 synaptogenesis inhibitor project, biophysical, thermal shift, single point | Fibroblast growth factor 22 (Homo sapiens), Q9HCT0 | recombinant FGF22 thermal shift, SYPRO orange fluorescence; percent of sucrose octasulfate shift, DMSO zero | activity (Tm shift, normalised), % at 9.99 µM | 340,000 compounds, 1.5% hits | AID 651658, 2012;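 active = mean Tm shift, scaled 0 neutral to 100 positive control, at about 1.3% or above, every replicate too, limit read from the data; inconclusive = no clear call, values can overlap the other calls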
Target sequence (Q9HCT0 whole entry, looked up): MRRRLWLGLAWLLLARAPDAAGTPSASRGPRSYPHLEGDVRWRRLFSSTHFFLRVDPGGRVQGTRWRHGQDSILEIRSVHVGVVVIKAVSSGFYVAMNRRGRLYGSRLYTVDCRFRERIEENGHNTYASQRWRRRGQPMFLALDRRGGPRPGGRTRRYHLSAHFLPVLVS
FN deposit inh = inhibitors of fibronectin matrix deposition, primary screen, AH1F cells, Alexa488-fibronectin fluorescence, plate reader; AH1F fibroblasts, overnight; inhibition, % at 12.6 µM; 350,000 compounds, 0.086% hits;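 active = mean inhibition across replicates of 30% or more, regardless of how many single replicates reach that level; inconclusive = mean under 30% yet at least half of replicates reach 30%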;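 also: positive control wells lacked labelled fibronectin entirely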
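Material: AH1F fibroblast monolayer depositing Alexa488-labelled fibronectin into matrix | Input: 10000 AH1F cells/well | Medium: DMEM plus 2% serum, read in PBS | Reagent: Alexa488-fibronectin, 24 nM final in well | Compound dosing: One dose per compound, pinned | Schedule: 1 h adhesion, overnight exposure | Measured by: Fluorescence at 485 nm excitation, 525 nm emission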
Statin myotox sup = suppressors of statin myotoxicity in C2C12 myotubes, primary screen, cell-based, single point, plate reader; C2C12 myotubes + simvastatin, ATP luminescence, 48 h; scaled: DMSO 0, geranylgeraniol control 100; rescue of ATP level, % at 7.49 µM; 330,000 compounds, 0.78% hits; AID 602340, 2012;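 active = mean ATP rescue above about 67%, or every replicate alone reaching that limit, limit read from the data, passing the limit was not always enough; inconclusive = no clear call, values can overlap the other calls; inactive = mean under the limit and some replicate under it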;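 also: myotubes were challenged with 10 µM simvastatin during compound exposure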
Numbers without * were called inactive; u = inconclusive; x = no result given. Most compounds without a hit are left out; they make up all but 4% or so of the library.

SMILES	Ecoli rRNA inh	SIRT5 block	E-sel inducer	FGF22 binding	FN deposit inh	Statin myotox sup
Cc1nc2ccccc2nc1N1CCCC1	0.3	-1.3	-0.2	-0.1	5.0	7.7
C[C@H](CO)N1C[C@H](C)[C@@H](CN(C)S(=O)(=O)c2cn(C)cn2)OCCCC[C@H](C)Oc2ccc(NC(=O)CCCCCC(=O)Nc3ccccc3N)cc2C1=O	-3.4	-0.2	-0.1	-0.7	x	x
Cc1ccc(-c2c[n+](CC(=O)c3cccs3)c3n2CCC3)cc1	-43.7*	0.4	x	-0.3	-7.0	x
C[C@@H]1CN([C@H](C)CO)C(=O)c2cc(NC(=O)C3CC3)ccc2O[C@@H]1CN(C)Cc1ccc2c(c1)OCO2	0.1	16.6*	0.3	0.2	x	18.2
O=C(NNC(=O)c1cc2cc(OC(F)(F)F)ccc2[nH]1)c1cccc(C(F)(F)F)c1	-21.1*	-1.4	0.0	0.0	-16.4	-15.5
C=CCSc1nnc(NC(=O)COc2ccccc2)s1	6.3	10.9	x	0.1	34.0*	x
COC(=O)C1=C(C)N(c2ccc(F)cc2)/C(=C/c2ccc(O)cc2)C1=O	20.0	-4.6	-5.3	0.3	2.2	114.5*
Cc1cc(N(C)C)c(C#N)c(N2CCCCC2)n1	x	x	-1.0	x	4.8	-4.7
Cc1ccc(NC(=S)/N=C(\N)Nc2nc(C)c3cc(C)c(C)cc3n2)cc1C	4.8	-2.1	-0.5	43.0*	-3.9	-17.3
CO[C@@H]1CN(C)C(=O)c2ccc(NS(=O)(=O)c3ccccc3)cc2OC[C@@H](C)N(C(=O)NC(C)C)C[C@H]1C	1.1	1.5	2.5	-0.3	-0.2	-2.3
CCc1nc2ccc(C(=O)NCCCN(C)C)cn2c1N(C)Cc1ccc(OC)cc1	-2.2	1.0	-0.1	0.5	-1.8	-11.7
CCOc1ccccc1C(=O)NC(C(=O)N(C)c1c(N)n(Cc2ccccc2)c(=O)[nH]c1=O)C(C)C (configuration not stated)	4.1	16.9*	x	0.5	1.9	0.1
CO[C@@H]1CN(C)C(=O)c2cc(NC(=O)c3ccc(F)cc3)ccc2OC[C@H](C)N(C(=O)CN(C)C)C[C@@H]1C	1.5	-2.1	-0.1	x	-7.4	12.9
NC(=NCCc1c[nH]c2ccccc12)NC(=O)c1ccc(F)cc1	-32.9*	-2.6	3.4	-0.2	-2.4	-4.6
O=C(CN1CC(=O)Nc2ccccc21)NCCc1ccc(Cl)cc1Cl	6.7	-3.1	1.8	44.2*	-2.0	2.5
O=C(NCCO)C(=O)c1c(-c2ccc(Cl)cc2)cc2ccccn12	x	-1.7	x	43.8*	2.5	x
O=C(/C=C/c1ccco1)Nc1scc(-c2ccccc2)c1C(=O)O	-33.9*	3.9	-0.2	x	-4.9	x
CCNC(=O)C1CCCN(C(=O)c2ccc(OC)c(OC)c2)CC1 (configuration not stated)	14.9	16.8*	-2.5	-0.1	1.6	58.9
C[C@@H]1CN([C@H](C)CO)C(=O)c2cccc(NC(=O)c3ccc(-c4nccs4)cc3)c2O[C@@H]1CN(C)Cc1ccc(Oc2ccccc2)cc1	3.7	20.6*	3.7	-0.4	x	-14.4
C[C@@H]1CCCCO[C@@H](CN(C)S(=O)(=O)c2ccccc2)[C@@H](C)CN([C@@H](C)CO)C(=O)c2cc(NC(=O)NC3CCCCC3)ccc2O1	-0.7	6.6	0.3	-0.3	-0.2	x
CCCCNC(=O)CSc1nc2c(sc(=S)n2-c2cc(Cl)ccc2OC)c(=O)[nH]1	-1.5	-2.3	u	1.4*	-2.4	-2.6
O=C(NN=C1c2ccccc2-c2ccccc21)c1ccccc1	-32.4*	4.2	0.1	0.1	13.6	-29.1
CCC(=O)N1CC2(C1)[C@@H](c1ccc(-c3cccc(F)c3)cc1)[C@@H](CO)N2CC1CC1	-6.7	-0.7	-0.2	0.4	x	x
O=S(=O)(c1ccc(Cl)cc1)c1cnc2ccccc2n1	16.9	-1.0	x	0.0	-6.3	3.0
O=C(COC(=O)c1ccc2ccccc2n1)Nc1cccc(S(=O)(=O)NC2=NCCCCC2)c1	3.1	0.1	-2.1	43.2*	1.6	x
SMILES	Ecoli rRNA inh	SIRT5 block	E-sel inducer	FGF22 binding	FN deposit inh	Statin myotox sup
CCC(=O)Nc1ccc2c(c1)C(=O)N(C)C[C@@H](OC)[C@@H](C)CN(C(=O)NC(C)C)[C@H](C)CO2	3.6	-10.1	-0.2	0.0	-18.7	-2.4
Cc1cccc(Nc2c(F)c(F)c(F)c(F)c2C(=O)O)c1	-30.5*	-1.1	x	0.8	-1.0	x
COc1ccc(OC)c(C(c2nnnn2Cc2ccccc2)N2CCN(C3CCCCC3)CC2)c1 (configuration not stated)	x	x	x	x	x	121.4*
CC(C)Cn1c(SCC(=O)N2CCN(S(=O)(=O)c3ccccc3)CC2)nc2ccccc21	-31.9*	x	x	x	1.5	0.5
Cc1ccc(S(=O)(=O)NC(C)(C)CN2CCC(Cc3ccccc3)CC2)cc1	-29.5	0.1	0.3	43.7*	-6.1	-2.6
COc1ccc(OC)c(S(=O)(=O)NCc2cccnc2)c1	x	x	x	x	x	125.6*
C/C=C/c1cccc(-c2nc(C(=O)NC3CCC3)cc3c2[C@@H](CCO)N([S@](=O)C(C)(C)C)C3)c1	-3.0	x	x	x	10.1	x
COc1ccc(/C=N/NC(=S)NCCc2ccccc2)cc1	-22.1*	-5.3	0.1	-0.1	19.1	4.0
O=C(CSc1ccc(F)cc1)N1CCN(S(=O)(=O)c2ccccc2)CC1	-9.6	1.8	x	43.5*	9.3	19.3
CSc1ncc(S(=O)(=O)c2ccccc2)c(=O)[nH]1	-12.4	20.3*	x	0.3	-23.9	x
O=C1NCCC12C(=O)Nc1ccccc12 (configuration not stated)	x	x	x	0.1	x	2.5
Cc1ccc(S(=O)(=O)Nc2ccc3c(c2)C(=O)N([C@@H](C)CO)C[C@@H](C)[C@@H](CN(C)CC2CCCCC2)OCCCC[C@H](C)O3)cc1	-7.8	16.9*	-0.2	0.1	x	x
COc1cc(C2CC(=O)Oc3ccc(C(C)(C)C)cc32)cc(OC)c1OC (configuration not stated)	-18.1	-0.3	1.9	-0.1	3.5	1.9
C[C@H](CO)N1C[C@H](C)[C@@H](CN(C)Cc2ccc(Cl)c(Cl)c2)Oc2ccc(NC(=O)Nc3cccc4ccccc34)cc2CC1=O	5.0	13.4	-0.1	0.2	x	51.4
C[C@@H]1CN([C@@H](C)CO)C(=O)c2cc(NS(=O)(=O)c3ccc(F)cc3)ccc2O[C@@H](C)CCCCO[C@H]1CN(C)S(=O)(=O)c1ccccc1	-2.9	-0.7	0.1	-0.2	-0.2	x
CC1CCC(NC(=O)CCN2C(=O)C3CC=CCC3C2=O)CC1 (configuration not stated)	3.5	3.2	-0.5	0.2	x	3.4
